Data: ChEMBL document CHEMBL1140914, “Synthesis and in vitro and in vivo evaluation of 18F-labeled positron emission tomography (PET) ligands for imaging the vesicular acetylcholine transporter” (J Med Chem, 2009)

What was measured:
[1] = target: T1, Vesicular acetylcholine transporter (Homo sapiens, UniProt Q16572); test: Displacement of [3H]vesamicol from human vesicular acetylcholine transporter expressed in rat PC12 cells by liquid scintillation spectrometry; format: cell-based, PC-12
T1 sequence (Q16572 whole entry): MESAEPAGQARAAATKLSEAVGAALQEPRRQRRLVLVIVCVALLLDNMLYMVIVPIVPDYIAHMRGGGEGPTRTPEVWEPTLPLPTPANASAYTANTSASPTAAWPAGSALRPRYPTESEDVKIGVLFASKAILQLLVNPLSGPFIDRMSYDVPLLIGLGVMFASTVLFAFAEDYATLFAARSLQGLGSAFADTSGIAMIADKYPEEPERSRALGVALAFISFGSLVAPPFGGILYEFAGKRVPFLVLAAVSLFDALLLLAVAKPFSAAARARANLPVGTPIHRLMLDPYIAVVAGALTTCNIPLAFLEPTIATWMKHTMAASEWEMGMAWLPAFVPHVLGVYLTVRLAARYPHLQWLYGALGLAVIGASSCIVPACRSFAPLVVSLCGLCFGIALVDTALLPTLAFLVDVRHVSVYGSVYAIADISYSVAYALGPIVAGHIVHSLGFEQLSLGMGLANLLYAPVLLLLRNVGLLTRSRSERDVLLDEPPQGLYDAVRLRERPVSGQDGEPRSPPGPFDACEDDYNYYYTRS

[2] = target: Sigma non-opioid intracellular receptor 1 (Cavia porcellus, UniProt Q60492); test: Displacement of [3H](+)-pentazocine from sigma1 receptor in guinea pig brain membrane by liquid scintillation counting; format: cell membranes
Chain of Sigma non-opioid intracellular receptor 1 (Q60492 whole entry): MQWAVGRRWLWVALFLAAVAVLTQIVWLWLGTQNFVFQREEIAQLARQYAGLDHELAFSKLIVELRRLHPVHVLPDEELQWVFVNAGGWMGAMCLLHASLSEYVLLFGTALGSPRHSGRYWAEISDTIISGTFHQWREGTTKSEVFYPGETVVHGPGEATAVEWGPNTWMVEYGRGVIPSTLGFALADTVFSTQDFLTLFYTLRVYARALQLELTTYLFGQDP

[3] = Displacement of [3H]DTG from sigma2 receptor in rat liver membrane; format: cell membranes
In short: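 Rat liver membrane homogenate (~300 μg protein) incubated 2 h at room temperature with ~5 nM [3H]DTG plus 1 μM (+)-pentazocine to mask σ1 sites. Haloperidol 10 μM defines nonspecific binding. Filtered and counted.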

Structure (SMILES) | Kd [1] | Ki [1] | Ki [2] | Ki [3]
NCC1(c2ccccc2)CCN([C@@H]2Cc3c(I)cccc3C[C@H]2O)CC1 | 3 nM | – | – | –
O[C@@H]1CC[C@H](OCc2ccc(F)cc2)C[C@H]1N1CCC(c2ccccc2)CC1 | – | 10.7 nM | 30.6 nM | 18.5 nM
O[C@@H]1CCCC[C@H]1N1CCC(c2ccccc2)CC1 [VESAMICOL] | – | – | – | 34.5 nM
O[C@@H]1C[C@H](OCc2ccc(F)cc2)CC[C@H]1N1CCC(c2ccccc2)CC1 | – | 330 nM | 21.3 nM | 15.8 nM

Other lines, results leading:

Kd [1] | Ki [1] | Ki [2] | Ki [3] | Structure (SMILES)
– | 0.45 nM | – | – | O[C@@H]1Cc2cccc(OC/C=C/I)c2C[C@H]1N1CCC(c2ccccc2)CC1
– | 0.77 nM | – | – | O[C@@H]1Cc2cccc(OCCCF)c2C[C@H]1N1CCC(c2ccccc2)CC1
– | – | – | 319 nM | O=C(c1ccc(F)cc1)C1CCN([C@@H]2Cc3ccccc3C[C@H]2O)CC1 (stereo in doubt; (-)-9e)
– | 0.48 nM | – | – | O=C(c1ccc([N+](=O)[O-])cc1)C1CCN([C@@H]2Cc3ccccc3C[C@H]2O)CC1 (racemic)
